ED50 and inhibition in vivo data for 20 compounds are collected here from ChEMBL document CHEMBL1141659, “Synthesis, properties, and perspectives of gem-diphosphono substituted-thiazoles” (2008).

Assay [1] concerns Rattus norvegicus. The experiment in a line: Antiresorptive activity in thyroidparathyroidectomized sc dosed rat assessed as inhibition of 1,25-dihydroxyvitamin D3-induced hypercalcemia. Format: functional. The procedure, abridged:
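In vivo bone resorption was driven by 1,25-dihydroxyvitamin D3, which induced hypercalcemia in thyroparathyroidectomized (TPTX) rats. ED50 values for inhibition of resorption were determined following an earlier published method.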

Assay [2] has as its system Mus musculus. The experiment in a line: Antiinflammatory activity in delayed type hypersensitivity mouse model assessed as inhibition of granuloma dry weight at 100 mg/kg, sc.
Assay [3] concerns Mus musculus. The experiment in a line: Antiinflammatory activity in delayed type hypersensitivity mouse model assessed as inhibition of granuloma wet weight at 100 mg/kg, sc.

Usually ED50 stands for the midpoint of the dose-response relation. As a reminder, the inhibition in vivo is how much of the control response was suppressed. For `O=[N+]([O-])c1ccccc1/C=C(\c1nc2ccccc2s1)C(P(=O)(O)O)P(=O)(O)O`, the ED50 in assay [1] was 0.135 mg/kg. The inhibition in vivo at 100 mg/kg in assay [2] stood at 11%; in assay [3] it was 8%.

For `N#CC(c1nc2ccccc2s1)C(c1ccc(Cl)cc1)C(P(=O)(O)O)P(=O)(O)O` (stereo not drawn), in assay [1], the ED50 is 0.09 mg/kg. The values for the inhibition in vivo at 100 mg/kg in assay [2] and in assay [3] were 53% and 52%, respectively.

Turning to `Cc1ccc(C(C(C#N)c2nc3ccccc3s2)C(P(=O)(O)O)P(=O)(O)O)cc1` (stereo not drawn), in assay [1], the ED50 was 0.11 mg/kg. The results for the inhibition in vivo at 100 mg/kg in assay [2] and in assay [3] were 38% and 36%, respectively.

For the compound `NCCC(O)(P(=O)(O)O)P(=O)(O)O` [PAMIDRONIC ACID], in assay [1], the ED50 is 0.085 mg/kg.

For the compound `CN(C)c1ccc(C(C2SC(=S)NC2=O)C(P(=O)(O)O)P(=O)(O)O)cc1` (stereo not drawn), the ED50 in assay [1] was 0.07 mg/kg. In addition, the values for the inhibition in vivo at 100 mg/kg in assay [2] and in assay [3] were 55% and 52%, respectively.

`O=C1NC(=S)SC1C(c1ccccc1O)C(P(=O)(O)O)P(=O)(O)O` (stereo not drawn): the ED50 in assay [1] is 0.078 mg/kg. In addition, the inhibition in vivo at 100 mg/kg came to 51% in assay [2] and 54% in assay [3].

In the case of `O=C1NC(=S)SC1C(c1ccccc1Cl)C(P(=O)(O)O)P(=O)(O)O` (stereo not drawn), the ED50 in assay [1] is 0.08 mg/kg. Moreover, the inhibition in vivo at 100 mg/kg in assay [2] came out at 44%; in assay [3] it was 38%.

For the compound `N#CC(c1nc2ccccc2s1)C(c1ccc([N+](=O)[O-])cc1)C(P(=O)(O)O)P(=O)(O)O` (stereo not drawn), the ED50 in assay [1] is 0.095 mg/kg. For the same compound, the inhibition in vivo at 100 mg/kg in assay [2] was found to be 38%; in assay [3] it was 50%.

Consider `O=P(O)(O)C(/C(=C/c1ccccc1Cl)c1nc2ccccc2s1)P(=O)(O)O`, for which the ED50 in assay [1] was 0.105 mg/kg.

For `O=C1NC(=S)SC1C(c1ccc([N+](=O)[O-])cc1)C(P(=O)(O)O)P(=O)(O)O` (stereo not drawn), the median effective dose (ED50) in assay [1] is 0.085 mg/kg. The inhibition in vivo at 100 mg/kg in assay [2] was found to be 46%; in assay [3] it was 43%.

For `Cc1ccc(/C=C(\c2nc3ccccc3s2)C(P(=O)(O)O)P(=O)(O)O)cc1`, the ED50 in assay [1] is 0.125 mg/kg. For the same compound, the inhibition in vivo at 100 mg/kg in assay [2] is 13%; in assay [3], 6%.

In the case of `O=P(O)(O)C(O)(Cc1cccnc1)P(=O)(O)O` [RISEDRONIC ACID], the values for the inhibition in vivo at 100 mg/kg in assay [2] and in assay [3] were 44% and 48%, respectively.

Take `CN(C)c1ccc(/C=C(\c2nc3ccccc3s2)C(P(=O)(O)O)P(=O)(O)O)cc1`: in assay [1], the ED50 is 0.11 mg/kg. The figures for the inhibition in vivo at 100 mg/kg in assay [2] and in assay [3] were 19% and 14%, respectively.

`O=[N+]([O-])c1ccc(/C=C(\c2nc3ccccc3s2)C(P(=O)(O)O)P(=O)(O)O)cc1`: in assay [1], the ED50 is 0.115 mg/kg. In addition, the figures for the inhibition in vivo at 100 mg/kg in assay [2] and in assay [3] were 10% and 8%, respectively.

`O=C1NC(=S)SC1C(c1ccccc1[N+](=O)[O-])C(P(=O)(O)O)P(=O)(O)O` (stereo not drawn): in assay [1], the ED50 was 0.088 mg/kg. Besides, the inhibition in vivo at 100 mg/kg in assay [2] turned out to be 46%; in assay [3] it was 42%.

For `O=P(O)(O)C(/C(=C/c1ccc(Cl)cc1)c1nc2ccccc2s1)P(=O)(O)O`, in assay [1], the ED50 was 0.118 mg/kg.

Consider `N#CC(c1nc2ccccc2s1)C(c1ccccc1Cl)C(P(=O)(O)O)P(=O)(O)O` (stereo not drawn), for which the ED50 in assay [1] was 0.09 mg/kg. The values for the inhibition in vivo at 100 mg/kg in assay [2] and in assay [3] were 41% and 50%, respectively.

As for `CN(C)c1ccc(C(C(C#N)c2nc3ccccc3s2)C(P(=O)(O)O)P(=O)(O)O)cc1` (stereo not drawn), the ED50 in assay [1] was 0.08 mg/kg. Besides, the inhibition in vivo at 100 mg/kg in assay [2] was 58%; in assay [3], 53%.

Consider `N#CC(c1nc2ccccc2s1)C(c1ccccc1[N+](=O)[O-])C(P(=O)(O)O)P(=O)(O)O` (stereo not drawn), for which the ED50 in assay [1] is 0.105 mg/kg. In addition, the results for the inhibition in vivo at 100 mg/kg in assay [2] and in assay [3] were 51% and 48%, respectively.

As for `O=C1NC(=S)SC1C(c1ccccc1)C(P(=O)(O)O)P(=O)(O)O` (stereo not drawn), in assay [1], the ED50 was 0.077 mg/kg. Besides, the inhibition in vivo at 100 mg/kg in assay [2] turned out to be 39%; in assay [3], 46%.
